High-throughput results (PubChem)
Mdm2-MdmX inh: inhibitors of human Mdm2/MdmX interaction | hit rate 3% among 330,000 | inhibition, % at 8 µM | SaOS-2 split-luciferase Mdm2/MdmX complementation, luminescence;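 active means inhibition of at least 50% at 8 µM in the primary screen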
Target sequence (O15151 whole entry, looked up): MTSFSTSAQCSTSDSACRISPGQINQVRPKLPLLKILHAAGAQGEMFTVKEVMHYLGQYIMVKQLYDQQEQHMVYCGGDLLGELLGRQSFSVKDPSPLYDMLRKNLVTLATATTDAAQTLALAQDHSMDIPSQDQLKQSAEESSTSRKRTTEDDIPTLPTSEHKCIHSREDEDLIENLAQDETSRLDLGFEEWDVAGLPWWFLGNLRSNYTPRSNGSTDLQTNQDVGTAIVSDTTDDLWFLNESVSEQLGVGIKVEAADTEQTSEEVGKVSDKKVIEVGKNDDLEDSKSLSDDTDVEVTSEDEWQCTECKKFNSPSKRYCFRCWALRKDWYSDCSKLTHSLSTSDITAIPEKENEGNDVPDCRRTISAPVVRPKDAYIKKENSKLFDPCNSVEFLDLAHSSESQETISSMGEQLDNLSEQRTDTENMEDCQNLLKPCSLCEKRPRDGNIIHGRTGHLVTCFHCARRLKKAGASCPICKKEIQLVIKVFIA
Target sequence (Q00987 whole entry, looked up): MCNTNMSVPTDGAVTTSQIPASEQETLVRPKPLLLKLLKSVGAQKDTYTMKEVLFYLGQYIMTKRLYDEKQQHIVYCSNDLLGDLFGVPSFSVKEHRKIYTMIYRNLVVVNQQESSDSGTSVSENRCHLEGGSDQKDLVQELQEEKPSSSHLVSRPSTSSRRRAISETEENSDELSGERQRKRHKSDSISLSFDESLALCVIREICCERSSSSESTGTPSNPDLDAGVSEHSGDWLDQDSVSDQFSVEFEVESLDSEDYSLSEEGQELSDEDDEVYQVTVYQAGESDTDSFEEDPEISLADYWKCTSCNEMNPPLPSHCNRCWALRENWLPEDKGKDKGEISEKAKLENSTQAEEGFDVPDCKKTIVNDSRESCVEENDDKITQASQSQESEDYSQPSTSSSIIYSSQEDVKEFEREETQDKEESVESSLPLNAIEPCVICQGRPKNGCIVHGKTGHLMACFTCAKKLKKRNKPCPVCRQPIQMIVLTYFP
SKKanGAS inh: SKKanGAS growth inhibition. S. pyogenes SKKanGAS, kanamycin growth, BacTiter-Glo, 6 h. inhibition, % at 7.5 µM. hit rate 1.3% among 300,000. AID 1662;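 active means mean replicate score, as percent of positive control median, at least 50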;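 further: strain carries kanamycin resistance gene driven by streptokinase promoter and grows in 40 µg/ml kanamycin; loss of luminescence reflects streptokinase promoter inhibition or plain growth inhibition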
CSC inhib: blocks cancer stem cells. cancer stem cell-like cells viability, luminescence. inhibition, % at 7.5 µM. hit rate 1.1% among 300,000. AID 2717; in the data active means inhibition above about 75%; tested in HMLE shEcad cells
T cruzi inh: T. cruzi replication inhibition; T. cruzi beta-gal in NIH3T3, luminescence, 90 h; inhibition, % (test concentration not listed); hit rate 1.4% among 300,000; AID 1885;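 active means mean inhibition across valid replicates above about 55%, limit read from the data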;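 further: signal also drops with host cell toxicity which is not excluded here; higher percent means less beta-gal luminescence so fewer parasites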
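Assay system: NIH/3T3 fibroblasts plus reporter T. cruzi. Amount: NIH/3T3 cells, 5,000 per well. Buffer or medium: DMEM, 2% fetal bovine serum. Doses: compound pinned at 50 nL/well, DMSO. Schedule: ≥90 h infection period, 3 h prior cell attachment. Signal: luminescent β-galactosidase signal after 60 min lysis. Read-out: parasite load inhibition, %.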
L major viab: reduces viability of Leishmania major promastigotes; resazurin fluorescence viability; inhibition, % at 10 µM; hit rate 9% among 200,000; in the data active means inhibition above about 50%;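 further: promastigotes grown with compound for 44 hours at 28 °C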
Beta cell apopt: blocks beta cell apoptosis; INS-1E cytokine-induced death, ATP luminescence, 48 h; percent of positive-control rescue, neutral wells zero; protection from apoptosis, % (concentration not given with the values); hit rate 0.8% among 300,000; AID 435005;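 active means Every replicate reaches about 75%, or at least half do and their mean reaches it too, limit read from the data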;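 further: higher means more ATP so stronger rescue from cytokine killing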
Large screens that a line does not name were inactive. Hits are enriched below; roughly 9.4% of the tested compounds scored in any of these assays.

O=C(OCC(=O)c1c[nH]c2ccccc12)c1cc(S(=O)(=O)N2CCOCC2)ccc1F	none (no result: SKKanGAS inh, CSC inhib, T cruzi inh, L major viab)
O=C(N[C@@H]1CCC(=O)N(CC[C@H](Sc2ccc(Br)cc2)c2ccccc2)CC1)OCc1ccccc1	none (no result: SKKanGAS inh, T cruzi inh, L major viab)
COc1cc(C(=O)NC(=S)Nc2ccccc2N2CCOCC2)cc(OC)c1OC	none (no result: L major viab)
Cc1ccc(-n2nnnc2SCC(=O)NCC2CCCO2)cc1C (stereo unspecified)	none (no result: SKKanGAS inh, CSC inhib, T cruzi inh, L major viab, Beta cell apopt)
CN(CCn1ccnc1)Cc1cn(Cc2ccccc2)nc1-c1ccc2c(c1)OCO2	none (no result: L major viab)
Cc1ccc(-c2csc(NC(=O)c3c(C)noc3C)n2)s1	Beta cell apopt 124 (no result: SKKanGAS inh, T cruzi inh, L major viab)
Cc1[nH]n(-c2ccccc2)c(=O)c1N=Nc1nccs1	SKKanGAS inh 94, L major viab 96
Cc1cccc(N/C(N)=N/c2nc(C)cc(=O)[nH]2)c1	none (no result: Beta cell apopt)
Cc1nc2ccccc2c2oc(C(=O)Nc3ccc(C(C)C)cc3)cc12	T cruzi inh inconclusive, Beta cell apopt 79 (no result: CSC inhib)
O=C(c1ccccc1)N1CCN2C(=O)c3ccccc3C12c1ccc(Cl)cc1 (stereo unspecified)	L major viab 76 (no result: CSC inhib)
COc1ccc(CNc2ncc(-c3ccccc3)n2C)cc1	none (no result: L major viab)
c1ccc(Oc2cccc(CN3CCOCC3)c2)cc1	L major viab 100
COc1ccc2[nH]cc(/C=C/C(=O)c3ccccc3)c2c1	none (no result: L major viab)
CCc1sc(C(=O)N2CCN(c3ccc(F)cc3)CC2)cc1C	none (no result: L major viab)
COc1cccc2cc(CC(=O)c3ccccc3)c(=O)oc12	none (no result: L major viab)
COCCCNC(=O)C[C@H]1C[C@H](C(=O)N2CCOCC2)[C@@]2(CCC3CCCC3)c3[nH]c4cc(-c5ccco5)ccc4c3CCN2C1=O	none (no result: SKKanGAS inh, CSC inhib, T cruzi inh, L major viab, Beta cell apopt)
O=S(=O)(NCc1ccc(F)cc1)c1ccc(-c2cnc(C3CC3)o2)cc1	none (no result: L major viab)
C#CCOCCOCCOCCNc1nc(N2CCN(C(=O)CCCCCCCCCCNC(=O)[C@@H](CCC(=O)O)n3cc(CCCCCN)nn3)CC2)nc(N2CCN(C(=O)CCCCCCCCCCNC(=O)[C@H](CCCCN)n3cc(C[C@@H](C)CC)nn3)CC2)n1	none (no result: SKKanGAS inh, T cruzi inh, L major viab)
CC1CCN(S(=O)(=O)c2ccc(NC(=O)Cc3cccs3)cc2)CC1	L major viab 89
CC(C)c1cccc(C(C)C)c1NC(=O)c1ccccc1	none
CC1(C)C[C@@H]2C[C@@](C)(CN2C(=O)c2cc(COc3cccc(C(F)(F)F)c3)on2)C1	CSC inhib 96, Beta cell apopt 104 (no result: L major viab)
CCN1CCN(CC(=O)Nc2ccc(S(=O)(=O)N3C(C)CCCC3C)cc2)CC1 (stereo unspecified)	T cruzi inh 58 (no result: L major viab)
NC(=O)NC(=O)COC(=O)c1ccc(Cl)c(S(=O)(=O)N(Cc2ccccc2)c2ccc(Cl)cc2)c1	CSC inhib 86
O=S(=O)(Nc1cc(S(=O)(=O)N2CCOCC2)ccc1Cl)c1ccccc1	none (no result: SKKanGAS inh, T cruzi inh, L major viab)
O=S(=O)(c1cccc(C(F)(F)F)c1)N(CCCN1CCOCC1)Cc1cccs1	L major viab 100
CC(C)NC(=O)C(=O)NCCC1CCCCN1S(=O)(=O)c1cccs1 (stereo unspecified)	none (no result: L major viab, Beta cell apopt)
CCCCNC(=O)CCC(=O)Nc1ccc2nc(N3CCN(C)CC3)cc(C)c2c1	none
O=C(CN1CCOCC1)N/N=C/c1c(O)ccc2ccccc12	Beta cell apopt 84 (no result: L major viab)
COc1ccc(-c2cc(C(=O)N3CC4(C)CC3CC(C)(C)C4)no2)cc1OC (stereo unspecified)	CSC inhib 83
COc1ccc(/C=C2\SC(=S)N(CCC(=O)N(CCO)Cc3ccccc3)C2=O)cc1OC	T cruzi inh 64.5 (no result: L major viab)
CS(=O)(=O)NCCCNc1ccc(C(F)(F)F)cc1[N+](=O)[O-]	none (no result: L major viab)
Cc1cc(N2CCCC2)nc(-c2ccccc2O)n1	none
Nc1cc(Cl)nc(N/N=C/c2c(O)ccc3ccccc23)n1	L major viab 91
CC(C)CCn1c(N)c(S(=O)(=O)c2cccs2)c2nc3ccccc3nc21	L major viab 70 (no result: CSC inhib)
Cc1ccccc1C(=O)Nc1ccnn1C1CCN(Cc2ccc(CO)o2)CC1	none (no result: L major viab)
CC(C)CCNC(=O)C1CCC(CNS(=O)(=O)c2cccc3nsnc23)CC1 (stereo unspecified)	T cruzi inh 55.7 (no result: L major viab)
N#C/C(=C/c1cccs1)c1nc2ccccc2[nH]1	L major viab 85
COc1ccc(CCNc2ncnc3sc(C)cc23)cc1OC	Beta cell apopt 107 (no result: L major viab)
CCCOc1ccc(C(=O)NNC(=S)NC(C)=O)cc1	SKKanGAS inh 93, L major viab 97
O=C(O)c1ccc(Cl)cc1Nc1nc2cc(Cl)ccc2o1	none (no result: Mdm2-MdmX inh, L major viab)
CCc1ccc2nc(N3C(=O)C(O)=C(C(=O)c4ccco4)C3c3cccs3)sc2c1 (stereo unspecified)	SKKanGAS inh 88
CCCCCNCc1cccc(Br)c1	L major viab 74.5
N#CC(=C1N=c2ccccc2=N1)c1c(O)[nH]c2ccccc12	none (no result: Mdm2-MdmX inh, SKKanGAS inh, CSC inhib, T cruzi inh, Beta cell apopt)
COc1ccc(/C=C/C(=O)OCC(=O)Nc2ccc(C)cc2)cc1S(=O)(=O)N1CCOCC1	none
CC(=O)c1cnn(-c2c(Cl)cc(Cl)cc2Cl)c1C	none (no result: T cruzi inh, L major viab)
C=C(C)C1CC=C(C)/C(=N/NC(=O)c2ccc(NC(=O)CC)cc2)C1 (stereo unspecified)	L major viab 99
COc1ccc(C(=O)NNC(=S)NC(=O)c2ccc(Br)o2)cc1OC	SKKanGAS inh 66
C=CCn1c(SCCN2CCCC2)nc2c([nH]c3ccccc32)c1=O	none
Cc1ccc(C)c(N2CCN(S(=O)(=O)c3ccc(-c4cc(C)no4)s3)CC2)c1	none (no result: L major viab)
COc1cc2c(-c3ccc(O)cc3)nc3c(c(C)nn3-c3ccccc3)c2cc1OC	CSC inhib 87.6, L major viab 63.1 (no result: Mdm2-MdmX inh, SKKanGAS inh, T cruzi inh)
CCCCSc1nnc(CSc2ncccn2)n1C	none
COc1ccc2c(c1)[nH]c1c(=O)n(/N=C/c3ccc(OC)c(CN4CCCC4)c3)cnc12	none (no result: L major viab)
O=C1c2ccccc2C(=O)N1CC#CCN1CCN(C(c2ccccc2)c2ccccc2)CC1	CSC inhib 96
CC(C)c1ccc(NC(=O)CCc2ccccc2)cc1	CSC inhib inconclusive (no result: L major viab)
COc1cccc(/C=C/C(=O)OCC(=O)Nc2ccc(S(=O)(=O)N3CCCC3)cc2)c1	L major viab 68
CC1CCCN(CC(=O)Nc2ccc(S(=O)(=O)N3CCCCC3)cc2)C1 (stereo unspecified)	L major viab 92
CS(=O)(=O)N1CCN(C(=O)Cc2ccccc2Cl)CC1	none
CCOC(=O)Cc1csc(NC(=O)Nc2cccc(Cl)c2)n1	none
CCN(C(=O)CSc1nncn1-c1ccccc1)C1CCS(=O)(=O)C1 (stereo unspecified)	none (no result: L major viab, Beta cell apopt)
